ChEMBL document CHEMBL1122631, “2,3,4,4a,5,9b-Hexahydro-1H-indeno[1,2-b]pyridines: potential antidepressants” (J Med Chem, 1984)
“And” between values parts separate entries of the source, which are not always exact repeats. Equal values may be shown once.

Experiments:
Rattus norvegicus [1] = assay: Ability to inhibit re uptake of [14C]norepinephrine in synaptosomes from rat whole brain, was determined 1 h after peroral administration of 80 mg of compound.; format: functional, organism-based
Outline: (§1)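 Ex vivo/in vitro: rats dosed orally or ip, killed 1 h later; whole-brain synaptosomes from a pool of n=3 rats; [14C]NE or [14C]5-HT uptake (Krebs-Henseleit bicarbonate, pH 7.4, 11 mmol glucose; 1 × 10^-7 mol labelled amine, 37 °C, 5 min), filtration, scintillation counting; quadruplicate determinations, mean ± SD as % of control-animal uptake.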

Rattus norvegicus [2] = organism: Rattus norvegicus; assay: Compound was tested for inhibition of uptake of [3H]dopamine (DA) into rat corpus striatum, in vitro.; format: functional
Outline: (§2)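 Rat brain synaptosomes (Whittaker method) incubated with labelled monoamine (1 × 10^-7 mol final) at 37 °C with or without drug. [14C]NE and [14C]5-HT uptake in Krebs-Henseleit bicarbonate pH 7.4 with 11 mmol glucose; [3H]DA uptake in phosphate buffer, corpus striatum synaptosomes. Time: 5 min whole brain, 10 min hypothalamus. Nonspecific binding at 0 °C; membrane filtration, scintillation counting; IC50 from 3–4 concentrations, at least triplicate.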

Rattus norvegicus [3] = organism: Rattus norvegicus; assay: Compound was tested for inhibition of uptake of [14C]norepinephrine (NE) into rat brain hypothalamus, in vitro.; format: functional; outline: as §2
Rattus norvegicus [4] = organism: Rattus norvegicus; assay: Compound was tested for inhibition of uptake of [14C]5-HT (5-HT) into rat whole brain, in vitro.; format: functional; outline: as §2
[5] = Therapeutic index (TI), ratio of LD50 and ED50 (TBZ) in mice after i.p. administration; conditions: mouse, in vivo, ip
Rattus norvegicus [6] = assay: Ability to inhibit re uptake of [14C]5-HT in synaptosomes from rat whole brain, was determined 1 h after peroral administration of 80 mg of compound.; format: functional, organism-based; outline: as §1
[7] = Partition coefficient (logP); format: physicochemical; conditions: octanol/water
[8] = Acute toxicity in mice, after intraperitoneal administration.; format: organism-based; conditions: mouse, in vivo, ip
Outline: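 Mice, groups of 10, given compound suspended in 1% methylcellulose ip at 10 mL/kg, then housed with food and water ad libitum. Observed hourly up to 6 h; deaths recorded at 24 and 48 h.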

Mus musculus [9] = assay: Prevention of tetrabenazine induced ptosis in mice following i.p. administration.; format: functional; conditions: ip
Outline: (§3)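 Mice given compound ip in 1% methylcellulose (10 mL/kg), 30 min before tetrabenazine 40 mg/kg base ip; solvent+TBZ control per test. Ptosis scored 30 min after TBZ (+1 min) as 100/50/0% (closed/half/open), not normalized.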

Rattus norvegicus [10] = assay: Ability to inhibit re uptake of [14C]-5-HT in synaptosomes from rat whole brain, was determined 1 h after intraperitoneal administration of 80 mg of compound.; format: functional; outline: as §1
Mus musculus [11] = assay: Antidepressant activity was measured by the prevention of tetrabenazine (TBZ) induced ptosis in mice after intraperitoneal administration of the compound.; format: functional; conditions: ip; outline: as §3
Rattus norvegicus [12] = assay: Ability to inhibit re uptake of [14C]norepinephrine in synaptosomes from rat whole brain, was determined 1 hr after intraperitoneal administration of 80 mg of compound.; format: functional; outline: as §1
Mus musculus [13] = assay: Prevention of tetrabenazine (TBZ)-induced ptosis in mice after intraperitoneal administration.; format: functional, organism-based; outline: as §3
[14] = Compound was tested for acute toxicity in mice, after intravenous administration of the compound.; format: organism-based; conditions: mouse, in vivo
Mus musculus [15] = organism: Mus musculus; assay: Percent enhancement of spontaneous motor activity (SMA) was observed. Accumulated motility counts during second hour of observation, was reported.; format: functional
Mus musculus [16] = assay: Enhancement of spontaneous motor activity (SMA) in mice after oral administration of 1 mg/kg of the compound. Accumulated motility counts during first hour of observation, was reported.; format: functional
Mus musculus [17] = organism: Mus musculus; assay: Percent enhancement of spontaneous motor activity (SMA) was observed. Accumulated motility counts during first hour of observation, was reported.; format: functional
Mus musculus [18] = organism: Mus musculus; assay: Percent enhancement of spontaneous motor activity (SMA) was observed. Accumulated motility counts during one hour of observation, was reported.; format: functional
Mus musculus [19] = assay: Enhancement of spontaneous motor activity (SMA) in mice after oral administration of 0.3 mg/kg of the compound. Accumulated motility counts during second hour of observation, was reported.; format: functional
Mus musculus [20] = assay: Enhancement of spontaneous motor activity (SMA) in mice after oral administration of 1 mg/kg of the compound. Accumulated motility counts during second hour of observation, was reported.; format: functional
Mus musculus [21] = assay: Prevention of tetrabenazine (TBZ) induced ptosis in mice after intraperitoneal administration; b denotes 'No activity detected up to a dose of one-fifth of the LD ip in mice; format: functional, organism-based; outline: as §3
Rattus norvegicus [22] = assay: Ability to inhibit re uptake of [14C]norepinephrine in synaptosomes from rat whole brain, was determined 1 hr after peroral administration of 80 mg of compound.; format: functional; outline: as §1

Row | SMILES | IC50 (Rattus norvegicus [2]) | IC50 (Rattus norvegicus [3]) | IC50 (Rattus norvegicus [4]) | selectivity ratio [5] | LD50 [8] | ED50 (Mus musculus [9]) | ED50 (Mus musculus [11]) | other results
1 | Cc1ccc([C@@H]2c3ccccc3[C@@H]3[C@H]2CCCN3C)cc1 | 90 nM | 65 nM | > 100 µM | 77 | 232 mg/kg | 3 mg/kg | – | Uptake (Rattus norvegicus [1]): > 90% (2×) and 76.3%; Uptake (Rattus norvegicus [6]): > 90% (2×) and 88.1%; logP [7]: 3.83; Uptake (Rattus norvegicus [10]): > 90%
2 | CN1CCC[C@H]2[C@H](c3ccccc3)c3ccccc3[C@H]21 | 100 nM | 12 nM | ~100 µM | 185 | 74 mg/kg | 0.4 mg/kg | – | –
3 | CCCCOc1ccc([C@@H]2c3ccccc3[C@@H]3[C@H]2CCCN3C)cc1 | – | – | – | 14 | 134 mg/kg | – | 10 mg/kg | –
4 | Cc1ccc([C@@H]2c3cc(O)ccc3[C@H]3NCCC[C@@H]23)cc1N | 100 nM | 40 nM | 0.43 µM | 70 | 210 mg/kg | – | 3 mg/kg | Uptake (Rattus norvegicus [1]): > 90% and 83.5% and 88.1%; Uptake (Rattus norvegicus [12]): 80% and > 90% and 87.7%; Uptake (Rattus norvegicus [6]): > 90%; logP [7]: 2.33; Uptake (Rattus norvegicus [10]): > 90%
5 | CCCN1CCC[C@H]2[C@H](c3ccccc3)c3ccccc3[C@H]21 | 110 nM | 410 nM | > 100 µM | 30 | 24 mg/kg | 0.8 mg/kg | – | –
6 | CN1CCC[C@H]2[C@H](c3ccc(O)cc3)c3ccccc3[C@H]21 | – | – | – | 36 | 178 mg/kg | – | 5 mg/kg | –
7 | Cc1ccc([C@H]2c3cc(O)ccc3[C@H]3NCCC[C@@H]23)cc1N | – | – | – | – | 67 mg/kg | – | 10 mg/kg | –
8 | COc1cc2c(cc1OC)[C@H]1NCCC[C@H]1[C@H]2c1cccnc1 | – | – | – | – | – | – | – | ED50 (Mus musculus [13]): No activity detected up to a dose of 1/5 LD50 ip in mice; LD50 [14]: 30 mg/kg
9 | c1ccc2c(c1)[C@@H](c1ccncc1)[C@@H]1CCCN[C@H]21 | – | – | – | 10 | 20 mg/kg | – | 2 mg/kg | –
10 | Nc1ccc([C@@H]2c3ccccc3[C@H]3NCCC[C@@H]23)cc1 | 44 nM | 7.4 nM | > 100 µM | 500 | 50 mg/kg | 0.1 mg/kg | – | Basis motility (Mus musculus [15]): -7; Exploration motility (Mus musculus [16]): 7924; Exploration motility (Mus musculus [17]): -4; Exploration motility (Mus musculus [18]): 116; Basis motility (Mus musculus [19]): 5501; Basis motility (Mus musculus [20]): 12001
11 | c1ccc([C@@H]2c3ccccc3[C@H]3NCCC[C@@H]23)cc1 | 20 nM | 18 nM | ~100 µM | 39 | 27 mg/kg | 0.7 mg/kg | – | –
12 | Nc1ccc([C@H]2c3ccccc3[C@H]3NCCC[C@@H]23)cc1 | 330 nM | 180 nM | 20 µM | – | 20 mg/kg | 3 mg/kg | – | –
13 | COc1ccc2c(c1)[C@H](c1ccc(C(C)C)cc1)[C@@H]1CCCN[C@H]21 | – | – | – | – | 37 mg/kg | – | – | ED50 (Mus musculus [21]): No activity detected up to a dose of 1/5 LD50 ip in mice
14 | Cc1ccc([C@@H]2c3cc(O)ccc3[C@H]3NCCC[C@@H]23)cc1 | 17 nM | 31 nM | 0.28 µM | 67 | 67 mg/kg | – | 1 mg/kg | Uptake (Rattus norvegicus [1]): > 90%; Uptake (Rattus norvegicus [12]): 68.2% and 62%; Uptake (Rattus norvegicus [6]): 90.4% and 86.9%; logP [7]: 3.13; Uptake (Rattus norvegicus [10]): > 90% and 84.9%
15 | Nc1ccc([C@@H]2c3cc(O)ccc3[C@H]3NCCC[C@@H]23)cc1 | 46 nM | 15 nM | 1.6 µM | 1500 | 150 mg/kg | 0.1 mg/kg | – | Uptake (Rattus norvegicus [22]): > 90%; Uptake (Rattus norvegicus [6]): > 90%; logP [7]: 1.91; Uptake (Rattus norvegicus [10]): > 90%
16 | Oc1ccc([C@@H]2c3ccccc3[C@H]3NCCC[C@@H]23)cc1 | – | – | – | 15 | 30 mg/kg | – | 2 mg/kg | –
17 | CN1CCC[C@H]2[C@H](c3ccc(N)cc3)c3ccccc3[C@H]21 | 240 nM | 110 nM | ~100 µM | 500 | 50 mg/kg | 0.1 mg/kg | – | –
18 | CCCCOc1ccc([C@@H]2c3ccccc3[C@H]3NCCC[C@@H]23)cc1 | – | – | – | 46 | 46 mg/kg | – | 1 mg/kg | –
19 | COc1ccc([C@@H]2c3ccccc3[C@@H]3[C@H]2CCCN3C)cc1 | – | – | – | 19 | 95 mg/kg | – | 5 mg/kg | –
